In ChEMBL document CHEMBL4130549, “Synthesis and bioactivities study of new antibacterial peptide mimics: The dialkyl cationic amphiphiles” (Eur J Med Chem, 2018):
The source made the active and inactive calls. No cut-off for these calls is given here.

Tests used:
[1] = system: Staphylococcus aureus; assay: Induction of inner membrane permeabilization in Staphylococcus aureus ATCC 29213 at 20 ug/ml measured every 2 mins for 12 mins by propidium iodide staining based fluorescence assay; type: functional, organism-based
Procedure, shortened: (§1)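 Mid-log cells (~10^8 CFU/mL) pre-incubated with propidium iodide (10 µM, 50 µL), 30 min for S. aureus and 40 min for E. coli. Fluorescence (ex 535/em 617 nm) read for 8 min, then compound added to 20 µg/mL final and monitored every 2 min for 12 min. Water-treated control.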

[2] = system: Staphylococcus aureus; assay: Antibacterial activity against methicillin-resistant Staphylococcus aureus isolate M6 after 16 to 20 hrs by broth microdilution method; type: functional
Procedure, shortened: (§2)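 CLSI broth microdilution in cation-adjusted Mueller-Hinton broth. A 4-6 h culture was diluted to about 10⁶ CFU/mL and mixed 1:1 with twofold compound dilutions (256–0.5 µg/mL before mixing) prepared from aqueous stocks. Plates were incubated at 37 °C for 16-20 h. Each concentration was tested in duplicate, and the experiment was repeated at least twice.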

[3] = system: Salmonella enterica; assay: Antibacterial activity against Salmonella enterica after 16 to 20 hrs by broth microdilution method; type: functional
Procedure, shortened: (§3)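 Broth microdilution per CLSI in cation-adjusted Mueller-Hinton broth; 4-6 h cultures (~10⁸ CFU/mL) diluted to ~10⁶ CFU/mL and mixed 1:1 with twofold dilutions of water-dissolved compound (256 to 0.5 µg/mL). Incubated 16-20 h at 37 °C; MIC read visually. Each concentration run in duplicate, whole experiment repeated at least twice. MRSA, KPC and NDM-1 strains were clinical isolates.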

[4] = system: Klebsiella pneumoniae; assay: Antibacterial activity against carbapenemase-producing Klebsiella pneumoniae after 16 to 20 hrs by broth microdilution method; type: functional; procedure, shortened: as §3
[5] = system: Staphylococcus aureus; assay: Antibacterial activity against Staphylococcus aureus ATCC 29213 after 16 to 20 hrs by broth microdilution method; type: functional; procedure, shortened: as §2
[6] = system: Klebsiella pneumoniae; assay: Antibacterial activity against carbapenemase-producing Klebsiella pneumoniae isolate K4 after 16 to 20 hrs by broth microdilution method; type: functional; procedure, shortened: as §3
[7] = system: Klebsiella pneumoniae; assay: Antibacterial activity against carbapenemase-producing Klebsiella pneumoniae isolate K6 after 16 to 20 hrs by broth microdilution method; type: functional; procedure, shortened: as §3
[8] = system: Enterobacteriaceae; assay: Antibacterial activity against NDM-1-producing Enterobacteriaceae isolate N8 after 16 to 20 hrs by broth microdilution method; type: functional; procedure, shortened: as §3
[9] = system: Staphylococcus aureus; assay: Antibacterial activity against methicillin-resistant Staphylococcus aureus isolate M1 after 16 to 20 hrs by broth microdilution method; type: functional; procedure, shortened: as §2
[10] = system: Staphylococcus aureus; assay: Induction of cytoplasmic membrane depolarization in Staphylococcus aureus ATCC 29213 at 20 ug/ml measured every 2 mins for 12 mins by diSC35 staining based fluorescence assay; type: functional, organism-based
Procedure, shortened: (§4)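 Mid-log cells (4–6 h) pelleted, washed and resuspended (~10^8 CFU/mL) in PBS for S. aureus, or in 5 mM HEPES, 5 mM glucose and 100 mM KCl (1:1:1) for E. coli. Preloaded with diSC35 (10 µM, 50 µL), 30 min for S. aureus and 40 min plus EDTA (200 µM, 50 µL) for E. coli. Baseline read 8 min (ex 622/em 670 nm), then compound added to 20 µg/mL final and read every 2 min for 12 min. Water control.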

[11] = system: Staphylococcus aureus; assay: Antibacterial activity against methicillin-resistant Staphylococcus aureus isolate M10 after 16 to 20 hrs by broth microdilution method; type: functional; procedure, shortened: as §2
[12] = system: Klebsiella pneumoniae; assay: Antibacterial activity against carbapenemase-producing Klebsiella pneumoniae isolate K3 after 16 to 20 hrs by broth microdilution method; type: functional; procedure, shortened: as §3
[13] = Hemolytic activity in sheep RBC after 1 hr; type: ADME, cell-based, Ovis aries, Erythrocyte; conditions: sheep red blood cells (erythrocytes)
Procedure, shortened: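 Sheep RBCs suspended at 5% in PBS; 150 µL added to 50 µL compound dilutions (5120 to 10 µg/mL series). Incubated 1 h at 37 °C, then centrifuged; supernatant absorbance read at 540 nm. Lysis (%) = (A−A0)/(Atotal−A0)×100, with untreated 5% RBC as A0 and 0.1% Triton X-100 as total.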

[14] = system: Staphylococcus aureus; assay: Antibacterial activity against methicillin-resistant Staphylococcus aureus isolate M9 after 16 to 20 hrs by broth microdilution method; type: functional; procedure, shortened: as §2
[15] = system: Escherichia coli; assay: Induction of inner membrane permeabilization in Escherichia coli ATCC 25922 at 20 ug/ml measured every 2 mins for 12 mins by propidium iodide staining based fluorescence assay; type: functional, organism-based; procedure, shortened: as §1
[16] = system: Enterobacteriaceae; assay: Antibacterial activity against NDM-1-producing Enterobacteriaceae isolate N3 after 16 to 20 hrs by broth microdilution method; type: functional; procedure, shortened: as §3
[17] = system: Enterobacteriaceae; assay: Antibacterial activity against NDM-1-producing Enterobacteriaceae after 16 to 20 hrs by broth microdilution method; type: functional; procedure, shortened: as §3
[18] = system: Escherichia coli; assay: Induction of outer membrane permeabilization in Escherichia coli ATCC 25922 at 20 ug/ml measured every 2 mins for 12 mins by NPN staining based fluorescence assay; type: functional, organism-based
Procedure, shortened: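 Mid-log E. coli (~10^8 CFU/mL) in black plates pre-incubated about 40 min with NPN (10 µM, 50 µL). Baseline read 8 min (ex 350/em 420 nm), then compound added to 20 µg/mL final and fluorescence followed every 2 min for 12 min. Water-treated control.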

[19] = system: Klebsiella pneumoniae; assay: Antibacterial activity against carbapenemase-producing Klebsiella pneumoniae isolate K8 after 16 to 20 hrs by broth microdilution method; type: functional; procedure, shortened: as §3
[20] = system: Staphylococcus aureus; assay: Antibacterial activity against methicillin-resistant Staphylococcus aureus isolate M2 after 16 to 20 hrs by broth microdilution method; type: functional; procedure, shortened: as §2
[21] = system: Klebsiella pneumoniae; assay: Antibacterial activity against carbapenemase-producing Klebsiella pneumoniae isolate K10 after 16 to 20 hrs by broth microdilution method; type: functional; procedure, shortened: as §3
[22] = system: Klebsiella pneumoniae; assay: Antibacterial activity against carbapenemase-producing Klebsiella pneumoniae isolate K9 after 16 to 20 hrs by broth microdilution method; type: functional; procedure, shortened: as §3
[23] = system: Enterobacteriaceae; assay: Antibacterial activity against NDM-1-producing Enterobacteriaceae isolate N1 after 16 to 20 hrs by broth microdilution method; type: functional; procedure, shortened: as §3
[24] = system: Staphylococcus aureus; assay: Antibacterial activity against methicillin-resistant Staphylococcus aureus isolate M3 after 16 to 20 hrs by broth microdilution method; type: functional; procedure, shortened: as §2
[25] = system: Enterobacteriaceae; assay: Antibacterial activity against NDM-1-producing Enterobacteriaceae isolate N6 after 16 to 20 hrs by broth microdilution method; type: functional; procedure, shortened: as §3
[26] = system: Enterobacteriaceae; assay: Antibacterial activity against NDM-1-producing Enterobacteriaceae isolate N5 after 16 to 20 hrs by broth microdilution method; type: functional; procedure, shortened: as §3
[27] = system: Enterobacteriaceae; assay: Antibacterial activity against NDM-1-producing Enterobacteriaceae isolate N9 after 16 to 20 hrs by broth microdilution method; type: functional; procedure, shortened: as §3
[28] = system: Klebsiella pneumoniae; assay: Antibacterial activity against carbapenemase-producing Klebsiella pneumoniae isolate K2 after 16 to 20 hrs by broth microdilution method; type: functional; procedure, shortened: as §3
[29] = system: Klebsiella pneumoniae; assay: Antibacterial activity against carbapenemase-producing Klebsiella pneumoniae isolate K1 after 16 to 20 hrs by broth microdilution method; type: functional; procedure, shortened: as §3
[30] = system: Staphylococcus aureus; assay: Antibacterial activity against methicillin-resistant Staphylococcus aureus isolate M5 after 16 to 20 hrs by broth microdilution method; type: functional; procedure, shortened: as §2
[31] = system: Escherichia coli; assay: Induction of cytoplasmic membrane depolarization in Escherichia coli ATCC 25922 at 20 ug/ml measured every 2 mins for 12 mins by diSC35 staining based fluorescence assay; type: functional, organism-based; procedure, shortened: as §4
[32] = system: Enterobacteriaceae; assay: Antibacterial activity against NDM-1-producing Enterobacteriaceae isolate N7 after 16 to 20 hrs by broth microdilution method; type: functional; procedure, shortened: as §3
[33] = system: Escherichia coli; assay: Antibacterial activity against Escherichia coli ATCC 25922 after 16 to 20 hrs by broth microdilution method; type: functional; procedure, shortened: as §3
[34] = system: Enterobacteriaceae; assay: Antibacterial activity against NDM-1-producing Enterobacteriaceae isolate N2 after 16 to 20 hrs by broth microdilution method; type: functional; procedure, shortened: as §3
[35] = system: Klebsiella pneumoniae; assay: Antibacterial activity against carbapenemase-producing Klebsiella pneumoniae isolate K7 after 16 to 20 hrs by broth microdilution method; type: functional; procedure, shortened: as §3
[36] = system: Staphylococcus aureus; assay: Antibacterial activity against methicillin-resistant Staphylococcus aureus isolate M4 after 16 to 20 hrs by broth microdilution method; type: functional; procedure, shortened: as §2
[37] = system: Enterobacteriaceae; assay: Antibacterial activity against NDM-1-producing Enterobacteriaceae isolate N10 after 16 to 20 hrs by broth microdilution method; type: functional; procedure, shortened: as §3
[38] = system: Enterococcus faecalis; assay: Antibacterial activity against Enterococcus faecalis after 16 to 20 hrs by broth microdilution method; type: functional; procedure, shortened: as §3
[39] = system: Staphylococcus aureus; assay: Antibacterial activity against methicillin-resistant Staphylococcus aureus isolate M8 after 16 to 20 hrs by broth microdilution method; type: functional; procedure, shortened: as §2
[40] = system: Staphylococcus aureus; assay: Antibacterial activity against methicillin-resistant Staphylococcus aureus after 16 to 20 hrs by broth microdilution method; type: functional; procedure, shortened: as §2
[41] = system: Staphylococcus aureus; assay: Antibacterial activity against methicillin-resistant Staphylococcus aureus isolate M7 after 16 to 20 hrs by broth microdilution method; type: functional; procedure, shortened: as §2
[42] = system: Enterobacteriaceae; assay: Antibacterial activity against NDM-1-producing Enterobacteriaceae isolate N4 after 16 to 20 hrs by broth microdilution method; type: functional; procedure, shortened: as §3
[43] = system: Klebsiella pneumoniae; assay: Antibacterial activity against carbapenemase-producing Klebsiella pneumoniae isolate K5 after 16 to 20 hrs by broth microdilution method; type: functional; procedure, shortened: as §3

## CCCCCCCCN(CCCCCCCC)C(=O)[C@@H](N)C(C)O.Cl (stereo partly drawn)
[1]
  Activity: Active
[2]
  MIC: 8 µg/mL
[3]
  MIC: 64 µg/mL
[4]
  MIC: 64 µg/mL
[5]
  MIC: 4 µg/mL
[6]
  MIC: 64 µg/mL
[7]
  MIC: 64 µg/mL
[8]
  MIC: > 64 µg/mL
[9]
  MIC: 8 µg/mL
[10]
  Activity: Active
[11]
  MIC: 8 µg/mL
[12]
  MIC: 64 µg/mL
[13]
  HC50 at 1 h: 268 µg/mL
[14]
  MIC: 8 µg/mL
[15]
  Activity: Active
[16]
  MIC: 64 µg/mL
[17]
  MIC: 64 µg/mL
[18]
  Activity: Active
[19]
  MIC: 64 µg/mL
[20]
  MIC: 4 µg/mL
[21]
  MIC: 64 µg/mL
[22]
  MIC: 64 µg/mL
[23]
  MIC: > 64 µg/mL
[24]
  MIC: 4 µg/mL
[25]
  MIC: > 64 µg/mL
[26]
  MIC: 64 µg/mL
[27]
  MIC: > 64 µg/mL
[28]
  MIC: 64 µg/mL
[29]
  MIC: 64 µg/mL
[30]
  MIC: 8 µg/mL
[31]
  Activity: Active
[32]
  MIC: > 64 µg/mL
[33]
  MIC: 16 µg/mL
[34]
  MIC: > 64 µg/mL
[35]
  MIC: 64 µg/mL
[36]
  MIC: 4 µg/mL
[37]
  MIC: > 64 µg/mL
[38]
  MIC: 8 µg/mL
[39]
  MIC: 8 µg/mL
[40]
  MIC: 8 µg/mL
[41]
  MIC: 8 µg/mL
[42]
  MIC: 64 µg/mL
[43]
  MIC: 64 µg/mL
